Test results reported in PMC11455621 (Structure (London, England : 1993), 2024).
Substitutions are numbered along the chain they refer to. Values belong to the compound of their own block, whether it stands above or below them.

Experiments:
HsFN3K [1] = target: T1, HsFN3K (Homo sapiens, UniProt Q9H479); assay: Differential scanning fluorimetry; assay type: binding; conditions: DSF; for Tm increase versus HsFN3K alone: single ligand 250 μM
T1 sequence (Q9H479 1-309): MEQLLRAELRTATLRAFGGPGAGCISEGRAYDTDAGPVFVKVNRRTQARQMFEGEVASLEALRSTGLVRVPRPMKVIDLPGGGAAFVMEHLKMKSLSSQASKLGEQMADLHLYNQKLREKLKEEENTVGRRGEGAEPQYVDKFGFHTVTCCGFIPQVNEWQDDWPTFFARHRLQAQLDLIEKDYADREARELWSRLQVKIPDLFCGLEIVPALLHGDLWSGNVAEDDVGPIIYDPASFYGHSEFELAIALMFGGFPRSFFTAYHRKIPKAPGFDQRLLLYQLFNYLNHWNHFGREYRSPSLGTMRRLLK

HsFN3K WT = target: T2, HsFN3K WT (Homo sapiens, UniProt Q9H479); assay: Direct substrate phosphorylation assay; assay type: biochemical; conditions: glycated lysozyme 2mg/mL, 1 hour at 25°C (Figure S6D)
T2 sequence (Q9H479 1-309): T1 sequence (Q9H479 1-309)
In short: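 Lysozyme glycated with ribose or glucose (1:1 molar, 3 or 28 days, 50°C). Reaction: 10 or 20 μM FN3K, 2 mg/mL glycated lysozyme, 5 mM HEPES pH 7, 5 mM MgCl2, 100 μM ATP, 1 h at 25°C. Quenched in Laemmli dye, run on SDS-PAGE, fixed in methanol/acetic acid. Stained with Pro-Q Diamond, destained in acetonitrile/sodium acetate pH 4, imaged at 602 nm […]. Coomassie restain for loading.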

HsFN3K H288A [2] = target: T3, HsFN3K H288A (Homo sapiens, UniProt Q9H479, H288A); assay: Differential scanning fluorimetry; assay type: binding; conditions: DSF
T3 sequence (Q9H479 1-309 H288A): T1 sequence (Q9H479 1-309) with H288A

HsFN3K W219A = target: T4, HsFN3K W219A (Homo sapiens, UniProt Q9H479, W219A); assay: Differential scanning fluorimetry; assay type: binding; conditions: DSF
T4 sequence (Q9H479 1-309 W219A): T1 sequence (Q9H479 1-309) with W219A

HsFN3K [3] = target: T1, HsFN3K; assay: Microscale thermophoresis; assay type: binding; conditions: MST
HsFN3K D234A [4] = target: T5, HsFN3K D234A (Homo sapiens, UniProt Q9H479, D234A); assay: Microscale thermophoresis; assay type: binding; conditions: MST
T5 sequence (Q9H479 1-309 D234A): T1 sequence (Q9H479 1-309) with D234A

HsFN3K D217A [5] = target: T6, HsFN3K D217A (Homo sapiens, UniProt Q9H479, D217A); assay: Microscale thermophoresis; assay type: binding
T6 sequence (Q9H479 1-309 D217A): T1 sequence (Q9H479 1-309) with D217A

HsFN3K D217A [6] = target: T6, HsFN3K D217A; assay: Differential scanning fluorimetry; assay type: binding; conditions: DSF
HsFN3K H291A [7] = target: T7, HsFN3K H291A (Homo sapiens, UniProt Q9H479, H291A); assay: Differential scanning fluorimetry; assay type: binding; conditions: DSF
T7 sequence (Q9H479 1-309 H291A): T1 sequence (Q9H479 1-309) with H291A

HsFN3K H288A [8] = target: T3, HsFN3K H288A; assay: ADP-Glo kinase kinetics, HsFN3K H288A; assay type: biochemical; conditions: H288A mutant vs WT HsFN3K
In short: (§1)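 E. coli BL21(DE3)-expressed human FN3K, MBP-His6 tag removed by TEV, at 0.5 μM. Reaction: 200 μM ATP, 10 mM MgCl2, 0–100 μM DMF, room temperature. Time points quenched with ADP-Glo reagent (40 min), then detection reagent (40 min). Luminescence converted to ADP by ATP-to-ADP conversion curves. v0 taken from the linear slope, then Michaelis–Menten fit. SEM from ≥2 independent experiments.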

HsFN3K H291A [9] = target: T7, HsFN3K H291A; assay: ADP-Glo kinase kinetics, HsFN3K H291A; assay type: biochemical; conditions: H291A mutant vs WT HsFN3K
In short: as §1

HsFN3K D234A [10] = target: T5, HsFN3K D234A; assay: Differential scanning fluorimetry; assay type: binding; conditions: DSF
[11] = target: human Fructosamine-3-kinase (HsFN3K) (human) (UniProt Q9H479); assay: intact protein LC-MS
[12] = target: human Fructosamine-3-kinase (HsFN3K) (human) (UniProt Q9H479); assay: SEC

substrate phosphorylation (HsFN3K WT): able to phosphorylate
Compound: glycated lysozyme: crystallization grade lysozyme incubated with ribose or glucose; protein substrate of FN3K

stoichiometry N [11]: 2
stoichiometry N [12]: 2
Compound: human Fructosamine-3-kinase (HsFN3K) (from UniProt Q9H479 1-309) (enzyme)

Further lines, the compound ahead of its results:

Compound: Nc1ncnc2c1ncn2[C@@H]1O[C@H](COP(=O)(O)OP(=O)(O)NP(=O)(O)O)[C@@H](O)[C@H]1O [AMP-PNP, adenylyl-imidodiphosphate]
binding of ATP mimetic (HsFN3K [1]; HsFN3K WT (Figure S7)): readily bound to HsFN3K

Compound: O=C(CN1CCOCC1)[C@@H](O)[C@H](O)[C@H](O)CO [DMF, 1-Deoxy-1-morpholino-fructose]
Tm shift on DMF binding (HsFN3K H288A [2]): 0.6 °C
ligand binding by Tm shift (HsFN3K W219A): did not bind DMF
binding of DMF in the absence of ATP (HsFN3K [3]; HsFN3K WT, absence of ATP): did not bind DMF
binding of ATP and DMF (HsFN3K D234A [4]): impaired binding
substrate (DMF) engagement in presence of AMP-PNP (HsFN3K [1]; HsFN3K WT, AMP-PNP instead of ATP (Figure S7)): prevented substrate engagement
melting temperature (Tm) with both ATP and DMF (HsFN3K [1]; HsFN3K WT, ATP+DMF 250 μM): 65.2 ± 0.6 °C
Tm shift of ATP and DMF compared to ATP alone (HsFN3K [1]; HsFN3K WT, DMF added with ATP): ~ 2 °C
Tm increase versus HsFN3K alone (HsFN3K [1]; HsFN3K WT): did not alter the Tm
binding of DMF (HsFN3K D217A [5]; MST): lost the ability to bind DMF
ligand binding by Tm shift (HsFN3K D217A [6]): lost binding to DMF
Tm shift on DMF binding (HsFN3K H291A [7]): 3.6 °C
increase of Km for DMF versus wildtype (HsFN3K H288A [8]): 3 fold
increase of Km for DMF versus wildtype (HsFN3K H291A [9]): 3.5 fold
Tm shift in the presence of ATP or DMF individually or together (HsFN3K D234A [10]): no observable Tm shift

Compound: Nc1ncnc2c1ncn2[C@@H]1O[C@H](COP(=O)(O)OP(=O)(O)OP(=O)([O-])[O-])[C@@H](O)[C@H]1O.[Na+].[Na+] [ATP, Adenosine-5-triphosphate disodium salt]
ATP binding (HsFN3K H288A [2]): retained the ability to bind ATP
ligand binding by Tm shift (HsFN3K W219A): retained the ability to bind ATP
Kd (HsFN3K [3]; read-out: binding affinity (KD) for ATP, fluorescently labeled HsFN3K WT, 25°C): 3.9 ± 3.4 µM
binding of ATP and DMF (HsFN3K D234A [4]): impaired binding
melting temperature (Tm) with ligand (HsFN3K [1]; HsFN3K WT, ligand 250 μM, apo Tm 56.9 ± 0.7°C): 63.2 ± 0.5 °C
Tm increase versus HsFN3K alone (HsFN3K [1]; HsFN3K WT): ~ 6 °C
Kd (HsFN3K D217A [5]; read-out: binding affinity (KD) for ATP, MST): 3.5 ± 2.3 µM
ligand binding by Tm shift (HsFN3K D217A [6]): retained the ability to bind ATP
ATP binding (HsFN3K H291A [7]): retained the ability to bind ATP
Tm shift in the presence of ATP or DMF individually or together (HsFN3K D234A [10]): no observable Tm shift
